Bioassay records from PubChem BioAssay.
A selection: hits, their analogues and other compounds. The true share with any hit is near 4.1%.
KCNK3 inh = human KCNK3 channel inhibition, primary screen. CHO-KCNK3 thallium flux, FluxOR fluorescence; stronger effect = lower value. hit rate 0.84% among 340,000. O14649. B-score at 10 µM;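 active means B-score under library mean minus 4 SD, starting fluorescence ratio at most library mean plus 5 SD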;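 further: more negative B-score means stronger inhibition of thallium flux through KCNK3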
Target sequence (O14649 whole entry, looked up): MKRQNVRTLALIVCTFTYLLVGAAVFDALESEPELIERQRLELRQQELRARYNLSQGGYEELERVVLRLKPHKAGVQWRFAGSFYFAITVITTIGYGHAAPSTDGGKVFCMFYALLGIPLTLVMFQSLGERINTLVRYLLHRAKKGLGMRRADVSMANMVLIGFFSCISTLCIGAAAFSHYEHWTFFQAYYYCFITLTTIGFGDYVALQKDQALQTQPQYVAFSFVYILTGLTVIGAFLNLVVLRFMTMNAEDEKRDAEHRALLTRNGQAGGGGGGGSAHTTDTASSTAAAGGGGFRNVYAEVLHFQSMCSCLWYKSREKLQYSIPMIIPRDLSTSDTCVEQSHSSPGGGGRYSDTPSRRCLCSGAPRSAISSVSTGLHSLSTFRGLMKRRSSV
KCNK9 inh = inhibitors of human KCNK9 two-pore domain potassium channel; AID 488922; Q9NPC2; hit rate 1.2% among 310,000; HEK293 KCNK9, FluxOR thallium flux fluorescence; stronger effect = lower value; B-score at 10 µM;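 active means ratio B-score over 3 SD below the library mean, with starting fluorescence within 5 SD of its mean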;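 further: negative B-score means less thallium flux so channel inhibition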
Target sequence (Q9NPC2 whole entry, looked up, the tested form may be a part): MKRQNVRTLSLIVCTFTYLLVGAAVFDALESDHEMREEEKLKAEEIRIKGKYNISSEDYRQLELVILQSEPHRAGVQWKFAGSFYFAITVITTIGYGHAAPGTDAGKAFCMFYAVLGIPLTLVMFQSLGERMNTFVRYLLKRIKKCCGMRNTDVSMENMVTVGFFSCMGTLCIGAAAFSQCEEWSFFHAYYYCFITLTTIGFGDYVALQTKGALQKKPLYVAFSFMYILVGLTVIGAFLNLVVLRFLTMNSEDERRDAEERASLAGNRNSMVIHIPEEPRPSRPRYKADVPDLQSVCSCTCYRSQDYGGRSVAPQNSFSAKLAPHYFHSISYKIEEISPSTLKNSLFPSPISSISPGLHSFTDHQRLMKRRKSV
hERG rescue = hERG (human) protection from proarrhythmic block; Q12809; CHO-hERG, FluxOR thallium flux, dofetilide IC70 present; activation (rescue from dofetilide block), less the hit threshold, % at 10 µM; hit rate 0.51% among 310,000;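 active means activation above the mean of controls blocked by dofetilide plus 5 SD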;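 further: thallium influx through hERG after potassium depolarization seen as dye fluorescence rise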
KCNQ1 inh = blocks the human KCNQ1 potassium channel. P51787. CHO-K1 KCNQ1, FluxOR thallium flux fluorescence; stronger effect = higher value. B-score at 10 µM. hit rate 1.3% among 310,000;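 active means compounds whose thallium flux B-score, printed positive for inhibition, exceeds three library SD while starting fluorescence stays within three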;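 further: channel opened by potassium depolarization with thallium stimulus after 20 min compound exposure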
KCNQ1 pot = potentiates or activates the human KCNQ1 potassium channel | P51787 | CHO-K1 KCNQ1, thallium flux FluxOR fluorescence; stronger effect = higher value | B-score at 10 µM | hit rate 0.35% among 310,000;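 active means fluorescence ratio B-score, a plate-corrected score, at least three library SD, with initial intensity B-score within 5 SD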
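Medium – assay buffer, equal DMSO in all wells · Material – CHO-K1 cell line with stable KCNQ1 potassium channel expression · Signal – kinetic FluxOR thallium fluorescence, 10-s 1-Hz baseline, 110-s post-stimulus read · Compound – single concentration per compound, DMSO matched to controls · Schedule – 37 °C overnight plating, 90-min dark dye load, 20-min compound pretreatment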
KCC2 mod = KCC2 (human) Cl- transport modulation; B-score of Tl+ flux slope (higher = more flux/activation; lower = inhibition) at 10 µM; hit rate 2.2% among 190,000; Q9H2X9; KCC2 cells, thallium flux FluoZin-2 fluorescence; AID 1456;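 active means thallium flux slope and its plate-corrected score both differing from the plate sample mean at a set confidence after two filtering rounds, in either direction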;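 further: slope of fluorescence scaled to starting intensity during 10 to 20 s after thallium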
KCC2 secondary = confirmation of human KCC2 transport modulators; HEK293-KCC2, thallium flux, FluoZin2 fluorescence; stronger effect = higher value; shares compounds with KCC2 mod; hit rate 15% among 3,700; normalised thallium flux (F/F0 slope) at 10 µM;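 active means thallium flux slope above the same plate's solvent-only control mean plus 3 SD; inconclusive means the two replicate wells disagree; inactive means no significant difference from solvent-only control wells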
KCC2 bumet counter = thallium flux persisting under bumetanide in KCC2 cells, counter-screen secondary assay; shares compounds with KCC2 mod; HEK293-KCC2 + bumetanide/ouabain, thallium flux FluoZin2; stronger effect = higher value; normalized thallium flux at 10 µM; hit rate 49% among 3,700; AID 1714;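 active means thallium entry rate above the same plate's blocked-transporter control wells by more than 3 SD; inconclusive means the two repeat wells disagree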;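 further: raw slope of fluorescence over initial fluorescence between 10 and 20 s after thallium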
KCC2 secondary2 = confirmation of human KCC2 transport modulators; shares compounds with KCC2 mod; HEK293-KCC2, thallium flux FluoZin2 fluorescence; actives lie on both sides; F/F0 rise rate, 10–20 s post-thallium; normalized thallium flux at 10 µM; hit rate 23% among 3,700;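 active means thallium flux slope more than 3 SD above or below the plate's solvent-only control mean, mostly below; inconclusive means the two repeat wells disagreed; inactive means no significant shift from solvent-only controls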;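 further: raw slope with 0.1% DMSO as baseline and bumetanide as block control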
HEK counter1 = acts in parental HEK cells, KCC2 counter-screen; shares compounds with KCC2 mod; HEK293 parental cells, thallium flux FluoZin2, ouabain; baseline-ratio fluorescence slope, 10–20 s after thallium; thallium flux rate (normalised fluorescence) at 10 µM; hit rate 46% among 3,700; AID 1716;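 active means thallium flux rate significantly above the same plate's solvent-only control wells, beyond their mean plus 3 SD; inconclusive means the two replicate wells gave conflicting results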
KCC2 retest ouab = modulates human KCC2 on retest with ouabain | raw Tl+ flux slope (below DMSO = inhibition, above = activation) at 10 µM | hit rate 48% among 3,700 | AID 1717 | shares compounds with KCC2 mod | HEK293-KCC2, thallium flux FluoZin2 fluorescence; bidirectional: low = inhibitor, high = activator;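 active means thallium flux slope beyond 3 SD from same-plate DMSO control mean in most replicates, usually higher, sometimes lower; inconclusive means repeat tests gave conflicting results; inactive means no significant difference from controls in most replicates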;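 further: slope of initial-normalized fluorescence between seconds 10 and 20 after thallium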
HEK293 Tl flux2 = parental HEK flux effect, counter-screen 2 | shares compounds with KCC2 mod | HEK293 parental, thallium flux FluoZin-2 fluorescence slope | thallium flux slope at 10 µM | hit rate 33% among 3,700;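 active means thallium flux slope above the same plate's solvent-control mean plus 3 SD in both duplicate wells; inconclusive means duplicate wells that disagreed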;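 further: run without ouabain in cells lacking the KCC2 cotransporter; slope of fluorescence scaled to its starting value between 10 and 20 s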
* = called active by the depositor; i = inactive; ? = inconclusive; · = no result given.

SMILES	KCNK3 inh	KCNK9 inh	hERG rescue	KCNQ1 inh	KCNQ1 pot	KCC2 mod	KCC2 secondary	KCC2 bumet counter	KCC2 secondary2	HEK counter1	KCC2 retest ouab	HEK293 Tl flux2
N#C/C(=C\c1cn(-c2ccccc2)nc1-c1cccnc1)c1nnc2n1CCCCC2	i	i	-16	i	i	·	0.0057	0.0047	0.024*	0.0085	?	0.01
N#C/C(=C(/O)COc1ccc(Cl)cc1)c1nc2ccccc2s1	i	i	-9	i	i	-3.7*	0.007	?	0.023*	0.0077	?	0.011
COc1ccccc1CNC(=O)CN1C(=O)NC(Cc2ccccc2)(c2ccccc2)C1=O (configuration not stated)	i	·	·	·	·	·	·	·	·	·	·	·
O=C(COc1cccc(Br)c1)N/N=C/C(=O)c1ccccc1	i	i	-16	i	i	5.9*	0.0055	0.014*	0.032	0.012*	?	0.015*
CC(C)(C)C(=O)NNC(=O)COc1ccc2ccccc2c1Br	i	i	-13	i	i	7.8*	0.0071	0.02*	0.029	0.011*	0.027*	?
CC(C)Nc1nc(Oc2cccc(Cl)c2Cl)cc(C(F)(F)F)n1	i	i	-16	i	i	0.0073	·	·	·	·	·	·
COc1ccccc1N1CCN(S(=O)(=O)CCNC(=O)C2CC2)CC1	i	i	-4	i	i	·	·	·	·	·	·	·
COCCCNC(=S)N/N=C/c1cccc(OC)c1O	i	i	-11	i	i	0.33	·	·	·	·	·	·
O=[N+]([O-])c1ccccc1Sc1nccn1Cc1ccccc1	i	i	-10	i	i	-4.2*	0.0068	0.0046	0.033	?	0.013*	0.011
C=CCNC(=S)Nc1sc2c(c1C#N)CCCC2	i	i	-2	i	i	13*	0.0065	0.021*	0.03	0.018*	0.027*	0.012*
N#CC1=C(S)N=C(N)C(c2nc(-c3ccccc3)cs2)C12CCCCC2 (configuration not stated)	i	i	-10	i	i	-3.9*	0.0094	0.006	0.022*	0.0069	0.016*	0.0097
CC1Cc2ccccc2N1C(=O)COC(=O)/C=C/c1ccc(F)cc1 (configuration not stated)	i	·	·	·	·	·	·	·	·	·	·	·
CN(C)c1cccc(C(=O)NCC(c2ccco2)N(C)C)c1 (configuration not stated)	i	i	-11	i	i	·	·	·	·	·	·	·
CCCCCn1c(=S)[nH]c2cc(C(=O)N3CCCC3)ccc2c1=O	i	i	-17	i	i	2.3	·	·	·	·	·	·
CCC1(c2ccc(Cl)cc2)NC(=S)N(c2ccc(C)c(C)c2)N1 (configuration not stated)	i	i	68*	i	103*	93*	0.05*	0.12*	0.044*	0.1*	0.087*	0.038*
CC(=O)c1ccc(NC(=S)Nc2ccn(Cc3ccc(Br)cc3)n2)cc1	i	i	4	i	i	0.011	·	·	·	·	·	·
CC(=O)Nc1sc2c(c1C#N)CCCCC2	i	i	-14	i	i	6.1*	0.0096	0.0073	0.03	0.0076	0.066	?
O=c1[nH]c(CSc2nc3ccccc3s2)nc2cc(Cl)ccc12	·	i	-15	i	i	6.2*	0.011	0.014*	0.033	?	?	0.011
Cc1onc(-c2ccccc2)c1C(=O)O/N=C(\N)c1ccc([N+](=O)[O-])o1	i	i	-2	i	i	·	·	·	·	·	·	·
O=C(c1ccc(COc2ccc3c(c2)CCC3)o1)N1CCN(c2ccccc2)CC1	i	i	-4	i	i	·	·	·	·	·	·	·
Fc1ccc(Nc2nc(Oc3ccccc3F)nc(N3CCCC3)n2)cc1	i	i	-8	i	i	·	0.0073	0.0064	0.029	0.007	0.02	0.0097
COc1ccc(CCC(=O)NCCc2ccc(Cl)cc2)cc1	i	i	-6	i	i	·	·	·	·	·	·	·
Cc1c(Br)cccc1NC(=O)c1sccc1-n1cccc1	i	i	3	i	i	0.0079	·	·	·	·	·	·
Cc1ccc(C(C)NC(=O)c2ccncc2)cc1C (configuration not stated)	i	i	-11	i	i	·	·	·	·	·	·	·
CCCCn1c(NC(=O)c2ccccc2)nc2ccccc21	i	i	0	i	i	13*	0.0099	0.03*	0.032	?	0.03*	?
SMILES	KCNK3 inh	KCNK9 inh	hERG rescue	KCNQ1 inh	KCNQ1 pot	KCC2 mod	KCC2 secondary	KCC2 bumet counter	KCC2 secondary2	HEK counter1	KCC2 retest ouab	HEK293 Tl flux2
CCOC(=O)c1ccc(NC(=O)COC(=O)Cc2csc(-c3ccccc3)n2)cc1	i	i	-3	i	i	-4.9*	0.0061*	0.015*	?	0.011*	0.016*	0.011
O=C(NC(=S)Nc1ccc2oc(=O)ccc2c1)c1ccco1	i	i	-3	i	i	22*	0.0059	0.049*	0.044*	0.03*	0.046*	0.029*
CN(CCc1ccccc1)C(=O)c1ccc(NC(=O)Cc2ccc(NC(=O)C3CCCN(C(=O)C4CCCC4)C3)cc2)cc1 (configuration not stated)	i	·	·	·	·	·	·	·	·	·	·	·
Cc1[nH]c(=S)c(C#N)c2c1CCCC2	i	i	-5	i	i	3.8*	0.0088	0.0086*	0.035	0.011*	0.021	0.011
O=C(COc1ccc2ccccc2c1Br)Nn1cnnc1	i	i	-10	i	i	-4.7*	0.0066	?	0.025*	0.0079	?	0.011
CC(C)CC(=NNC(=O)c1ccncc1)c1cc(Cl)ccc1O	i	·	·	·	·	·	·	·	·	·	·	·
Fc1ccc(N2CCN(C(=S)NCC3CCCO3)CC2)cc1 (configuration not stated)	i	i	-8	i	i	-2.6*	0.0067	0.0059	0.028	0.0063	?	0.0094
O=c1c2c3c(sc2n2cnnc2n1-c1ccccc1)N(Cc1ccccc1)CCC3	·	i	-16	i	i	0.012	·	·	·	·	·	·
